The values below come from the array DNA melting data of Ke et al. (doi:10.1101/2024.01.08.574731).

Series [1] can be described thus: folding enthalpy; higher = less favourable; fluorescence melt of hairpins on a sequencing array, two-state fit. As to conditions: sodium 0.088 M. A digest of the protocol: (§1)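 Cy3 fluorescence of library hairpins on a sequenced MiSeq flow cell, with annealed Cy3 and quencher oligos, was imaged in 50 mM Na-HEPES pH 8.0, 25 mM NaCl in 2.5 °C steps up to 60 °C. Signals were normalised to pre-quench Cy3 and to control variants. Melting temperature and folding enthalpy came from bootstrapped two-state fits, inverse-variance combined over four replicates. Fitted temperatures were raised by 9.35 °C to match UV melts.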

Series [2] is described as follows: melting temperature; fluorescence melt of hairpins on a sequencing array, two-state fit, raised by 9.35 °C to match UV melts. Conditions: sodium 0.088 M. A digest of the protocol: as §1

As for GCAAACGGAAACGCTTGC ((((.((....)).)))), the folding enthalpy in series [1] was -35.1 kcal/mol. Further, in series [2], the Tm is 47.6 °C.

Regarding GCAAAGCGAAAGCCATGC (((..((....))..))), the folding enthalpy in series [1] is -12.3 kcal/mol. The Tm in series [2] came to 32.2 °C.

Regarding GCAAAGCGAAAGCCTAGC ((.(.((....)).).)), the folding enthalpy in series [1] is -7.83 kcal/mol. Also, in series [2], the Tm was determined as 30.2 °C.

For the sequence GCAAAGCGAAAGCCTCGC ((.(.((....)).).)), the folding enthalpy in series [1] is -7.59 kcal/mol. In series [2], the Tm came out at 27.9 °C.

On to GCAAAGCGAAAGCGCTGC (((..((....))..))), for which the folding enthalpy in series [1] was -16.9 kcal/mol. Moreover, in series [2], the Tm came to 57.4 °C.

For GCAAAGCGAAAGCTACGC ((..(((....)))..)), the folding enthalpy in series [1] was -11 kcal/mol. Also, in series [2], the Tm is 40.8 °C.

Regarding GCAAAGCGAAAGCTAGGC ((..(((....)))..)), in series [1], the folding enthalpy was -15.1 kcal/mol. Also, in series [2], the Tm was 48.3 °C.

Take GCAAAGCGAAAGCTTCGC ((.((((....)))).)): in series [1], the folding enthalpy was -23.8 kcal/mol. For the same sequence, in series [2], the Tm came to 55.8 °C.

Turning to GCAAAGCGAAAGCTTGC (((.(((....)))))), the folding enthalpy in series [1] was -23.8 kcal/mol. Further, in series [2], the Tm amounted to 64.5 °C.

Turning to GCAAAGTCGAAAGACTGC (((..(((....)))))), the folding enthalpy in series [1] was -19.5 kcal/mol. Besides, the Tm in series [2] stood at 47.8 °C.

As to GCAAATGGAAACATTTAC (.(((((....))))).), in series [1], the folding enthalpy was -13.5 kcal/mol. The Tm in series [2] worked out at 28.1 °C.

For GCAACAGGAAACTATTGC ((((.((....)).)))), the folding enthalpy in series [1] was -19.2 kcal/mol. Also, the Tm in series [2] came to 31.8 °C.

With GCAACAGGAAACTGTCGC ((.((((....)))).)), the folding enthalpy in series [1] is -32.1 kcal/mol. Besides, in series [2], the Tm is 44.2 °C.

With GCAACCGAAAGGTCTGC ((((((....))).))), the folding enthalpy in series [1] is -22.7 kcal/mol. Further, the Tm in series [2] came to 47.6 °C.

On to GCAACCGCGAAAGCGTGC (((..(((....)))))), for which, in series [1], the folding enthalpy is -14.3 kcal/mol. Further, the Tm in series [2] was 44.7 °C.

GCAACCGGAAACAGTTGC (((((.(....).))))): in series [1], the folding enthalpy is -31.7 kcal/mol. Moreover, in series [2], the Tm amounted to 45.7 °C.

On to GCAACGCGAAAGCGCAGC ((..(((....)))..)), for which the folding enthalpy in series [1] was -11.7 kcal/mol. In addition, the Tm in series [2] worked out at 48.1 °C.

Regarding GCAACGCGAAAGCTGTGC (((..((....))..))), in series [1], the folding enthalpy is -15.2 kcal/mol. In addition, the Tm in series [2] came out at 48.9 °C.

As to GCAACGCGAAAGCTTAGC ((.(.((....)).).)), the folding enthalpy in series [1] is -7.66 kcal/mol. In series [2], the Tm came out at 28.5 °C.

For the sequence GCAACGCGAAAGCTTGGC ((.(.((....)).).)), in series [1], the folding enthalpy is -11.5 kcal/mol. In series [2], the Tm was 38.5 °C.

For GCAACGTCGAAAGACTGC (((..(((....)))))), the folding enthalpy in series [1] is -20.1 kcal/mol. The Tm in series [2] came out at 39.1 °C.

As to GCAACTCGAAAGAGCTGC (((.(((....))).))), in series [1], the folding enthalpy was -46.6 kcal/mol. In series [2], the Tm was found to be 52.3 °C.

Regarding GCAACTGGAAACGGTTGC (((((.(....).))))), the folding enthalpy in series [1] was -45.2 kcal/mol. Besides, the Tm in series [2] amounted to 54.2 °C.

GCAAGACGAAAGTCGTGC (((.(((....))).))): in series [1], the folding enthalpy was -32.2 kcal/mol. For the same sequence, the Tm in series [2] is 61.1 °C.

On to GCAAGAGGAAACTTTTGC ((((.((....)).)))), for which, in series [1], the folding enthalpy is -26 kcal/mol. For the same sequence, the Tm in series [2] stood at 39 °C.

Consider GCAAGCGAAAGCTATTGC ((((((....)))..))), for which the folding enthalpy in series [1] was -17.5 kcal/mol. Moreover, the Tm in series [2] is 42.8 °C.

In the case of GCAAGCGAAAGCTCATGC ((((((....)))..))), the folding enthalpy in series [1] was -12.5 kcal/mol. Further, the Tm in series [2] was 35.2 °C.

As to GCAAGCGAAAGCTGATGC ((((((....)))..))), in series [1], the folding enthalpy was -16.3 kcal/mol. Besides, the Tm in series [2] is 45.7 °C.

On to GCAAGCGAAAGCTGCTGC ((((((....)))..))), for which the folding enthalpy in series [1] is -19.5 kcal/mol. Moreover, in series [2], the Tm amounted to 67.2 °C.

For GCAAGCGAAAGCTTATGC ((((((....)))..))), the folding enthalpy in series [1] is -14.7 kcal/mol. Besides, in series [2], the Tm came to 39.8 °C.

In the case of GCAAGCGAAAGCTTCTGC ((((((....)))..))), in series [1], the folding enthalpy is -11.5 kcal/mol. Besides, the Tm in series [2] was 42.1 °C.

Regarding GCAAGCGAAAGCTTGTGC ((((((....)))..))), the folding enthalpy in series [1] is -16.9 kcal/mol. In addition, the Tm in series [2] was determined as 66.7 °C.

As to GCAAGGCGAAAGCAGTGC (((..((....))..))), in series [1], the folding enthalpy is -16.8 kcal/mol. Further, in series [2], the Tm amounted to 50.9 °C.

In the case of GCAAGGCGAAAGCCCTGC (((.(((....))).))), the folding enthalpy in series [1] is -31.3 kcal/mol. Also, the Tm in series [2] worked out at 50.7 °C.

GCAAGGCGAAAGCCTCGC ((.((((....)))).)): the folding enthalpy in series [1] is -18.4 kcal/mol. Also, the Tm in series [2] came out at 59.3 °C.

Consider GCAAGGCGAAAGCCTGGC ((.((((....)))).)), for which the folding enthalpy in series [1] was -23.1 kcal/mol. The Tm in series [2] was 68.9 °C.
